Assay results: ChEMBL document CHEMBL4028916, “A Dipolar Cycloaddition Reaction To Access 6-Methyl-4,5,6,7-tetrahydro-1H-[1,2,3]triazolo[4,5-c]pyridines Enables the Discovery Synthesis and Preclinical Profiling of a P2X7 Antagonist Clinical Candidate” (J Med Chem, 2018)

Legend:
[1] = Volume of distribution at steady state in Beagle dog at 0.125 mg/kg, iv or 0.625 mg/kg, po by LC-MS/MS method; assay type: ADME, organism-based, Canis lupus familiaris; details: in vivo, read-out: Vdss
[2] = Half life in Sprague-Dawley rat at 0.5 mg/kg, iv by LC-MS/MS method; assay type: ADME, organism-based; details: in vivo
Outline: (§1)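 Single-dose PK in male Sprague-Dawley rats, beagle dogs or cynomolgus monkeys, given i.v. and p.o. as a solution in 50% PEG400/50% water or 20% HP-β-CD. Plasma measured by LC–MS/MS; parameters from noncompartmental analysis.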

[3] = Oral bioavailability in cynomolgus monkey at 0.625 mg/kg by LC-MS/MS method; assay type: ADME, organism-based, Macaca fascicularis; details: in vivo; outline: as §1
[4] = Clearance in Sprague-Dawley rat at 0.5 mg/kg, iv or […], po by LC-MS/MS method; assay type: ADME, organism-based; details: in vivo
[5] = AUC in dog at 300 mg/kg, po for 5 days; assay type: ADME, organism-based, Canis lupus familiaris; details: in vivo
[6] = AUC (24 hrs) in Sprague-Dawley rat at 0.5 mg/kg, iv or […], po by LC-MS/MS method; assay type: ADME, organism-based; details: in vivo
[7] = Drug uptake in Sprague-Dawley rat plasma administered at 10 mg/kg, po measured after 0.5 hrs; assay type: ADME, organism-based
Outline: (§2)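 Male Sprague Dawley rats (300–400 g) given 10 mg/kg p.o. One compound was dosed as a 0.5% HPMC suspension and the other as a 20% HP-β-cyclodextrin solution. Two animals per time point were killed with CO2 at 0.5, 2 and 6 h, and plasma and brain drug levels were taken. Data are mean ± SEM (n=2).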

[8] = AUC (24 hrs) in Beagle dog at 0.125 mg/kg, iv or 0.625 mg/kg, po by LC-MS/MS method; assay type: ADME, organism-based, Canis lupus familiaris; details: in vivo
[9] = Drug uptake in Sprague-Dawley rat plasma administered at 10 mg/kg, po measured after 6.0 hrs; assay type: ADME, organism-based; outline: as §2
[10] = Apparent permeability across apical to basolateral side in human Caco2 cells; assay type: ADME, cell-based; details: Caco-2
Outline: (§3)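 Caco-2 bidirectional permeability, reported as Papp B-A/A-B (×10⁻⁶ cm/s).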

[11] = Half life in cynomolgus monkey at 0.125 mg/kg, iv by LC-MS/MS method; assay type: ADME, organism-based, Macaca fascicularis; details: in vivo; outline: as §1
[12] = Cmax in Sprague-Dawley rat at 0.5 mg/kg, iv or […], po by LC-MS/MS method; assay type: ADME, organism-based; details: in vivo
[13] = Drug uptake in Sprague-Dawley rat brain administered at 10 mg/kg, po measured after 0.5 hrs; assay type: ADME, organism-based; outline: as §2
[14] = Half life in Beagle dog at 0.125 mg/kg, iv by LC-MS/MS method; assay type: ADME, organism-based, Canis lupus familiaris; details: in vivo
[15] = Partition coefficient, log D of the compound at pH 7.4; assay type: physicochemical; details: octanol/water
[16] = Oral bioavailability in Beagle dog at 0.625 mg/kg by LC-MS/MS method; assay type: ADME, organism-based, Canis lupus familiaris; details: in vivo; outline: as §1
[17] = Drug uptake in Sprague-Dawley rat brain administered at 10 mg/kg, po measured after 2.0 hrs; assay type: ADME, organism-based; outline: as §2
[18] = Volume of distribution at steady state in Sprague-Dawley rat at 0.5 mg/kg, iv or […], po by LC-MS/MS method; assay type: ADME, organism-based; details: in vivo, read-out: Vdss
[19] = Clearance in Beagle dog at 0.125 mg/kg, iv or 0.625 mg/kg, po by LC-MS/MS method; assay type: ADME, organism-based, Canis lupus familiaris; details: in vivo
[20] = Cmax in dog at 300 mg/kg, po for 5 days; assay type: ADME, organism-based, Canis lupus familiaris; set-up: dose 300 mg/kg, route oral; details: in vivo
[21] = Apparent permeability across basolateral to apical side in human Caco2 cells; assay type: ADME, cell-based; details: Caco-2; outline: as §3
[22] = Drug uptake in Sprague-Dawley rat plasma administered at 10 mg/kg, po measured after 2.0 hrs; assay type: ADME, organism-based; outline: as §2
[23] = Cmax in Beagle dog at 0.125 mg/kg, iv or 0.625 mg/kg, po by LC-MS/MS method; assay type: ADME, organism-based, Canis lupus familiaris; details: in vivo
[24] = Clearance in cynomolgus monkey at 0.125 mg/kg, iv or 0.625 mg/kg, po by LC-MS/MS method; assay type: ADME, organism-based, Macaca fascicularis; details: in vivo
[25] = Drug uptake in Sprague-Dawley rat brain administered at 10 mg/kg, po measured after 6.0 hrs; assay type: ADME, organism-based; outline: as §2
[26] = AUC (24 hrs) in cynomolgus monkey at 0.125 mg/kg, iv or 0.625 mg/kg, po by LC-MS/MS method; assay type: ADME, organism-based, Macaca fascicularis; details: in vivo
[27] = Cmax in rat at 250 mg/kg, po for 4 days; assay type: ADME, organism-based; set-up: dose 250 mg/kg, route oral; details: in vivo
[28] = Volume of distribution at steady state in cynomolgus monkey at 0.125 mg/kg, iv or 0.625 mg/kg, po by LC-MS/MS method; assay type: ADME, organism-based, Macaca fascicularis; details: in vivo, read-out: Vdss
[29] = Cmax in cynomolgus monkey at 0.125 mg/kg, iv or 0.625 mg/kg, po by LC-MS/MS method; assay type: ADME, organism-based, Macaca fascicularis; details: in vivo
[30] = AUC in rat dosed at 250 mg/kg, po for 4 days; assay type: ADME, organism-based; details: in vivo
[31] = Oral bioavailability in Sprague-Dawley rat at […] by LC-MS/MS method; assay type: ADME, organism-based; details: in vivo

`C[C@H]1Cc2c(nnn2-c2ncc(F)cn2)CN1C(=O)c1cccc(C(F)(F)F)c1F` showed a Vd [1] of 2.6 L/kg, a half-life [2] of 2.5 h and a bioavailability [3] of 30%. It also gave a clearance [4] of 12 mL/min/kg, an AUC at 120 h [5] of 78400 ng·h/mL and an AUC at 24 h [6] of 3190 ng·h/mL. For the same molecule, the concentration at 0.5 h [7] was 855 ng/mL, the AUC at 24 h [8] was 3040 ng·h/mL and the concentration at 6 h [9] was 1050 ng/mL. It also gave a Papp A→B [10] of 49 ×10⁻⁶ cm/s, a half-life [11] of 0.9 h and a Cmax [12] of 541 ng/mL. It also gave a concentration at 0.5 h [13] of 1060 ng/mL, a half-life [14] of 8.8 h and a logD [15] of 2.23. The bioavailability [16] was 123%, the concentration at 2 h [17] was 2390 ng/mL and the Vd [18] was 2.5 L/kg. It also gave a clearance [19] of 3.8 mL/min/kg, a Cmax [20] of 5330 ng/mL and a Papp B→A [21] of 73 ×10⁻⁶ cm/s. The concentration at 2 h [22] was 1880 ng/mL, the Cmax [23] was 305 ng/mL and the clearance [24] was 26 mL/min/kg. For the same molecule, the concentration at 6 h [25] was 1620 ng/mL, the AUC at 24 h [26] was 122 ng·h/mL and the Cmax [27] was 9260 ng/mL. For the same molecule, the Vd [28] was 1.7 L/kg, the Cmax [29] was 36 ng/mL and the AUC at 96 h [30] was 108000 ng·h/mL. It also gave a bioavailability [31] of 90%.
